# Results reported in ChEMBL document CHEMBL1157145, “Cytotoxic activity of proflavine diureas: synthesis, antitumor, evaluation and DNA binding properties of 1',1''-(acridin-3,6-diyl)-3',3''-dialkyldiureas” (Bioorg Med Chem, 2008).
# Activity calls are given as the source filed them. The rule behind the calls is not given here.
# Legend:
# HeLa [1] = experiment: Cytotoxicity against human HeLa cells after 48 hrs by MTT assay; format: functional, cell-based
# HeLa [2] = experiment: Antiproliferative activity against human HeLa cells assessed as increase of floating cells in total cell population at 24 uM after 24 hrs; format: functional
# Procedure, shortened: (§1)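 Cells seeded (8 · 10^5 per 60 mm dish), allowed to settle 24 h at 37 °C, 5% CO2, then treated with a single concentration for 24 or 48 h. Adherent and floating cells counted by Coulter counter. Total cell number given as % of untreated control; floating cells as % of total cell number.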
# HCT-116 [3] = experiment: Induction of apoptosis in human HCT116 cells at 10 uM after 24 hrs; format: functional
# Procedure, shortened: (§2)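 After 24 or 48 h of drug exposure, all cells were collected, combining trypsinised adherent cells with floating cells from the medium. Cells (1 × 10^6) were fixed in cold 70% ethanol overnight at −20 °C and stained with DAPI (10 µg/mL) for 30 min in the dark at RT. Under fluorescence microscopy, 300 cells per sample were scored, with condensed or fragmented nuclei counted as apoptotic.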
# HCT-116 [4] = experiment: Cell cycle arrest in human HCT116 cells assessed as accumulation at G2/M phase at 10 uM after 24 hrs; format: functional
# Procedure, shortened: (§3)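 Cells seeded at 8 · 10^5 per 60 mm dish, allowed to settle 24 h (37 °C, 5% CO2), then exposed to the drug for 24 or 48 h. Adherent plus floating cells (5 · 10^5) were fixed in cold 70% ethanol at −20 °C overnight, treated with RNase A (100 µg/mL) and stained with propidium iodide (20 µg/mL) in Vindelov's solution for 30 min at RT. Flow cytometry used 488 nm excitation, FL-2 at 585 ± 21 nm, and histograms were modelled for G0/G1, S and G2/M fractions.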
# HCT-116 [5] = experiment: Antiproliferative activity against human HCT116 cells assessed as decrease in total cell population at 10 uM after 24 hrs; format: functional; design: scale not given: the % may be the effect or the level left; procedure, shortened: as §1
# HeLa [6] = experiment: Cell cycle arrest in human HeLa cells assessed as accumulation at G2/M phase at 24 uM after 24 hrs; format: functional; procedure, shortened: as §3
# HeLa [7] = experiment: Antiproliferative activity against human HeLa cells assessed as decrease in total cell population at 24 uM after 24 hrs; format: functional; design: scale not given: the % may be the effect or the level left; procedure, shortened: as §1
# HeLa [8] = experiment: Cell cycle arrest in human HeLa cells assessed as accumulation at G2/M phase at 24 uM after 48 hrs; format: functional; procedure, shortened: as §3
# HeLa [9] = experiment: Cell cycle arrest in human HeLa cells assessed as accumulation at S phase at 24 uM after 48 hrs; format: functional; procedure, shortened: as §3
# HCT-116 [10] = experiment: Cell cycle arrest in human HCT116 cells assessed as accumulation at G2/M phase at 10 uM after 48 hrs; format: functional; procedure, shortened: as §3
# HCT-116 [11] = experiment: Antiproliferative activity against human HCT116 cells assessed as increase of floating cells in total cell population at 10 uM after 48 hrs; format: functional; procedure, shortened: as §1
# HCT-116 [12] = experiment: Cell cycle arrest in human HCT116 cells assessed as accumulation at G0/G1 phase at 10 uM after 24 hrs; format: functional
# Procedure, shortened: (§4)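 Adherent plus floating cells (5 · 10^5) collected 24 or 48 h after treatment, fixed in cold 70% ethanol at −20 °C overnight, washed in PBS. RNase A (100 µg/mL) and propidium iodide (20 µg/mL) in Vindelov's solution, 30 min at RT. Flow cytometry with 488 nm excitation, emission 585 ± 21 nm; % cells per cycle phase from DNA content histograms.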
# HCT-116 [13] = experiment: Antiproliferative activity against human HCT116 cells assessed as increase of floating cells in total cell population at 10 uM after 24 hrs; format: functional; procedure, shortened: as §1
# DNA [14] = experiment: Binding affinity to calf thymus DNA at 50 uM by circular dichroism spectrophotometric titration; format: nucleic-acid assay; details: Bos taurus
# HCT-116 [15] = experiment: Induction of apoptosis in human HCT116 cells at 10 uM after 48 hrs; format: functional; procedure, shortened: as §2
# HeLa [16] = experiment: Cell cycle arrest in human HeLa cells assessed as accumulation at G0/G1 phase at 24 uM after 24 hrs; format: functional; procedure, shortened: as §3
# HeLa [17] = experiment: Induction of apoptosis in human HeLa cells at 24 uM after 24 hrs; format: functional; procedure, shortened: as §2
# HeLa [18] = experiment: Cytotoxicity against human HeLa cells after 72 hrs by MTT assay; format: functional, cell-based
# DNA [19] = experiment: Binding affinity to calf thymus DNA at 4 uM by fluorescence spectrophotometric titration; format: nucleic-acid assay; details: Bos taurus
# Procedure, shortened: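 ctDNA sonicated in TE buffer, concentration taken from A260 and given in base pairs. Compound (4 µM) in 0.01 M Tris, pH 7.4, 25 °C titrated with ctDNA (0–55 µM bp) until spectra stopped changing. Excitation 424 nm, slit widths 10 nm; binding constant derived from the change in emission.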
# HCT-116 [20] = experiment: Antiproliferative activity against human HCT116 cells assessed as decrease in total cell population at 10 uM after 48 hrs; format: functional; design: scale not given: the % may be the effect or the level left; procedure, shortened: as §1
# HeLa [21] = experiment: Induction of apoptosis in human HeLa cells at 24 uM after 48 hrs; format: functional; procedure, shortened: as §2
# HCT-116 [22] = experiment: Cell cycle arrest in human HCT116 cells assessed as accumulation at G0/G1 phase at 10 uM after 48 hrs; format: functional; procedure, shortened: as §4
# HeLa [23] = experiment: Cell cycle arrest in human HeLa cells assessed as accumulation at S phase at 24 uM after 24 hrs; format: functional; procedure, shortened: as §3
# HCT-116 [24] = experiment: Cell cycle arrest in human HCT116 cells assessed as accumulation at S phase at 10 uM after 24 hrs; format: functional; procedure, shortened: as §3
# HCT-116 [25] = experiment: Cytotoxicity against human HCT116 cells after 48 hrs by MTT assay; format: functional, cell-based; details: HCT-116, 48 h
# HeLa [26] = experiment: Cell cycle arrest in human HeLa cells assessed as accumulation at G0/G1 phase at 24 uM after 48 hrs; format: functional; procedure, shortened: as §3
# HCT-116 [27] = experiment: Cytotoxicity against human HCT116 cells after 72 hrs by MTT assay; format: functional, cell-based; details: Homo sapiens, HCT-116, 72 h
# HCT-116 [28] = experiment: Cell cycle arrest in human HCT116 cells assessed as accumulation at S phase at 10 uM after 48 hrs; format: functional; procedure, shortened: as §3
smiles,measurement,setting,value
COc1cc([C@@H]2c3cc4c(cc3[C@@H](O[C@@H]3O[C@@H]5CO[C@@H](C)O[C@H]5[C@H](O)[C@H]3O)[C@H]3COC(=O)[C@H]23)OCO4)cc(OC)c1O [ETOPOSIDE],IC50,HeLa [1],2.9 µM
CCCNC(=O)Nc1ccc2cc3ccc(NC(=O)NCCC)cc3nc2c1.Cl,Activity,HeLa [2],3.84%
same,Activity,HCT-116 [3],2.22%
same,Activity,HCT-116 [4],19.14%
same,Activity,HCT-116 [5],86.16%
same,Activity,HeLa [6],13.4%
same,Activity,HeLa [7],91.36%
same,Activity,HeLa [7]; in the assay text read “after 48 hrs” for “after 24 hrs”,89.95%
same,Activity,HeLa [8],10.06%
same,Activity,HeLa [9],17.12%
same,Activity,HCT-116 [10],15.11%
same,Activity,HCT-116 [11],4.34%
same,Activity,HCT-116 [12],45.07%
same,Activity,HCT-116 [13],5.48%
same,Activity,DNA [14],Active
same,Activity,HCT-116 [15],2.89%
same,Activity,HeLa [16],62.48%
same,Activity,HeLa [17],0.89%
same,IC50,HeLa [18],29.3 µM
same,K,DNA [19],3.8 ×10⁵ /M
same,Activity,HCT-116 [20],71.3%
same,Activity,HeLa [21],1%
same,Activity,HCT-116 [22],57.74%
same,Activity,HeLa [23],24.12%
same,Activity,HCT-116 [24],35.8%
same,IC50,HCT-116 [25],10.3 µM
same,Activity,HeLa [26],72.81%
same,IC50,HeLa [1],23.9 µM
same,IC50,HCT-116 [27],61.5 µM
same,Activity,HCT-116 [28],27.16%
